The results in this text go back to ChEMBL document CHEMBL1146160, “Synthesis and evaluation of some lipidic aminoalcohols and diamines as immunomodulators” (Bioorg Med Chem Lett, 2006).

Calls of active or inactive are those of the source. No cut-off for these calls is given here.

Data set [1] is described as follows: Cytotoxicity against BALB/c mouse splenocytes at 10 ug/ml by MTT assay. The class given is cell-based. The following applies: splenocyte. In a few lines: (§1)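 Run in parallel with the proliferation assay on splenocyte cultures without Con-A, with MTT colourimetric read-out. Cytotoxicity % = [1 − OD(cells+compd)/OD(cells)] × 100.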
For orientation: Formazan colour is commonly taken as a measure of viable cells.

Data set [2] in a line: Inhibition of concanavalin A-stimulated lymphoproliferation in BALB/c mouse splenocytes at 10 ug/ml by MTT assay. The following applies: Splenocyte. The class given is functional.
Data set [3] deals with Macrophage. Put plainly: Increase in nitric oxide production in normal rat alveolar macrophages. The class given is functional, cell-based.
Data set [4] in a line: Cytotoxicity against BALB/c mouse splenocytes at 1 ug/ml by MTT assay. The format is cell-based. The following applies: splenocyte. In a few lines:
as §1

The test system of data set [5] is Macrophage. Briefly: Increase in nitric oxide production in LPS-pre-stimulated rat alveolar macrophages at 10 ug/ml. The class given is functional.
Data set [6] has as its system Macrophage. Put plainly: Increase in nitric oxide production in LPS-pre-stimulated rat alveolar macrophages at 100 ug/ml. The class given is functional.
Another data set has as its system Lymphocyte. Briefly: Reduction of rat lymphocyte stimulation by Graft-vs-Host assay relative to cyclophosphamide. The format is functional. The arrangement: scale not given: the % may be the effect or the level left. In a few lines:
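In a Graft-vs-Host assay measuring immunosuppressant ability, cyclophosphamide at 100 mg/kg/day served as the reference drug.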

Data set [7] is described as follows: Inhibition of concanavalin A-stimulated lymphoproliferation in BALB/c mouse splenocytes at 1 ug/ml by MTT assay. The format is functional. The following applies: Splenocyte.
For data set [8], the system named is Macrophage. Briefly: Increase in nitric oxide production in LPS-pre-stimulated rat alveolar macrophages. The format is functional, cell-based.

Broadly, the inhibition is the relative decrease from the control value, in per cent. In data set [1], `CCCCCCCCCCCCCCC(CO)N(CCCC)CCCC` (stereo not given) gave an Activity of 11.7%. Further, the inhibition at 10 µg/mL in [2] is 50.3%.
Molecule `CCCCCCCCCCCCCCC(NC(=O)OC(C)(C)C)C(=O)O` (stereo not given) registered an Activity in data set [1] of 5.1%. The same molecule returned an inhibition at 10 µg/mL in [2] of 32.9%.
Take `CCCCCCCCCCCCCCC(CN)NC(=O)OC(C)(C)C` (stereo not given): the result in the data set with Macrophage [3] was inactive. Further, the Activity was 4.2% in data set [4]; 4.3% in [1]; 20% with Macrophage [5]; 29% with Macrophage [6]; 32% in the data set on Lymphocyte. This molecule also came in with an inhibition at 10 µg/mL in [2] of 81.2%. Moreover, in [7], the inhibition at 1 µg/mL was 73.4%.
Consider `CCCCCCCCCCCCCCC(CO)NCCCCCC` (stereo not given), for which the result with Macrophage [3] was inactive. Besides, the Activity in data set [4] was found to be 5%; in data set [1], 14.6%; in the data set on Macrophage [6], 25%; in the data set with Lymphocyte, 63%. For the same molecule, in data set [2], 10 µg/mL produced 78.4% inhibition. The inhibition at 1 µg/mL in data set [7] amounted to 74.1%.
Turning to `CCCCCCCCCCCCCCC(N)CN` (stereo not given), the Activity in data set [1] is on record as 2.5%. The molecule further registered an inhibition at 10 µg/mL in [2] of 50.1%.
Molecule `CCCCCCCCCCCCCCC(C(=O)O)N(CCCC)CCCC` (stereo not given) registered an Activity in [1] of 12.5%. Moreover, in data set [2], the inhibition at 10 µg/mL worked out at 47.8%.
Take `CCCCCCCCCCCCCCC(CO)NCCCCCCCCCC` (stereo not given): the results for the Activity in data set [4] and in data set [1] were 6.6% and 12.6%, respectively. Moreover, the inhibition at 10 µg/mL in [2] was determined as 59.8%. For the same molecule, in [7], 1 µg/mL produced 12% inhibition.
As to `CCCCCCCCCCCCCCC(COCc1ccccc1)NC(=O)CCCC(=O)O` (stereo not given), the outcome in the data set on Macrophage [3] and in the data set on Macrophage [8] was inactive. Moreover, the Activity in [4] turned out to be 0%; in data set [1] it was 6.4%. At 10 µg/mL the inhibition in data set [2] was 65.4%. This molecule also yielded an inhibition at 1 µg/mL in [7] of 27.8%.
With `CCCCCCCCCCCCCCC(COCc1ccccc1)NC(=O)CCCC(=O)OC` (stereo not given), the result with Macrophage [3] and in the data set with Macrophage [8] was inactive. Also, the Activity in data set [1] was found to be 2.5%. The inhibition at 10 µg/mL in data set [2] was 3.4%.
In the case of `CCCCCCCCCCCCCCC(N)CN(CC)CC` (stereo not given), the result in the data set with Macrophage [3] and in the data set on Macrophage [8] was inactive. Moreover, the Activity in data set [4] was 1.7%; in data set [1] it was 24.2%. Also, in data set [2], the inhibition at 10 µg/mL turned out to be 84.5%. For the same molecule, the inhibition at 1 µg/mL in [7] turned out to be 74.2%.
In turn, `CCCCCCCCCCCCCCC(C(=O)O)N(CC)CC` (stereo not given) had an Activity in data set [1] of 12.1%. In addition, the inhibition at 10 µg/mL in data set [2] came to 43.1%.
In the case of `CCCCCCCCCCCCCCC(CN(CC)CC)NC(=O)OC(C)(C)C` (stereo not given), the values for the Activity in data set [4] and in [1] were 6.5% and 7.8%, respectively. For the same molecule, testing at 10 µg/mL in data set [2] gave an inhibition of 89.5%. In addition, in data set [7], testing at 1 µg/mL gave an inhibition of 65.2%.
Regarding `CCCCCCCCCCCCCCC(CO)NCC` (stereo not given), the Activity in data set [4] is on record as 10.5%; in [1], 17.1%. This molecule also registered an inhibition at 10 µg/mL in [2] of 72.9%. Moreover, the inhibition at 1 µg/mL in data set [7] was 68.4%.
As to `CCCCCCCCCCCCCCC(NCCCC)C(=O)O` (stereo not given), in data set [1], the Activity turned out to be 5.1%. In data set [2], this molecule had an inhibition at 10 µg/mL of 32.9%.
As for `CCCCCCCCCCCCCCC(CO)NC(=O)CCCC(=O)O` (stereo not given), the Activity in [1] amounted to 14.5%. The inhibition at 10 µg/mL in data set [2] came to 49.1%.
In [1], `CCCCCCCCCCCCCCC(CO)NC(=O)CCCC(=O)OC` (stereo not given) showed an Activity of 18.9%. In [2], this molecule had an inhibition at 10 µg/mL of 50.2%.
Turning to `CCCCCCCCCCCCCCC(CO)N(CC)CC` (stereo not given), the Activity in data set [4] is on record as 7.5%; in [1] it was 12.8%. In [2], at 10 µg/mL the inhibition was 79.5%. Further, the inhibition at 1 µg/mL in [7] turned out to be 74.8%.
As to `CCCCCCCCCCCCCCC(N)COCc1ccccc1` (stereo not given), the outcome in the data set with Macrophage [3] and in the data set on Macrophage [8] was inactive. The Activity is 0% in [4] and 12.2% in data set [1]. The inhibition at 10 µg/mL in data set [2] came out at 79.1%. This molecule also gave an inhibition at 1 µg/mL in [7] of 0%.
Turning to `CCCCCCCCCCCCCCC(COCc1ccccc1)NCC` (stereo not given), in [1], the Activity is 11.9%. In addition, the inhibition at 10 µg/mL in [2] came out at 49.8%.
For `CCCCCCCCCCCCCCC(N)CO` (stereo not given), the Activity in data set [4] is reported as 15.1%; in [1] it was 20.2%. This molecule displayed an inhibition at 10 µg/mL in data set [2] of 72.4%. The molecule further yielded an inhibition at 1 µg/mL in data set [7] of 68.7%.
For `CCCCCCCCCCCCCCC(CNC(=O)CCCC(=O)O)NC(=O)OC(C)(C)C` (stereo not given), the Activity in data set [4] is 0%; in data set [1] it was 1.2%. Further, the result in the data set on Macrophage [8] was inactive. For the same molecule, in [2], testing at 10 µg/mL gave an inhibition of 80.8%. The molecule further showed an inhibition at 1 µg/mL in data set [7] of 19.3%.
Molecule `CCCCCCCCCCCCCCC(CO)NCCCC` (stereo not given) registered an Activity in data set [1] of 16.4%. Also, the inhibition at 10 µg/mL in data set [2] came to 49.1%.
Consider `CCCCCCCCCCCCCCC(N)CNC(=O)CCCC(=O)O` (stereo not given), for which the result in the data set on Macrophage [3] and in the data set with Macrophage [8] was inactive. This molecule had an Activity in data set [1] of 12.8%. The molecule further returned an inhibition at 10 µg/mL in data set [2] of 51%.
For `CCCCCCCCCCCCCCC(COCc1ccccc1)N(CC)CC` (stereo not given), the Activity in [4] was 14.1%; in data set [1], 15.6%. In addition, the inhibition at 10 µg/mL in data set [2] amounted to 72.6%. In data set [7], this molecule returned an inhibition at 1 µg/mL of 71.6%.
